Measurements taken from ChEMBL document CHEMBL1122794, “[(Arylcarbonyl)oxy]propanolamines. 1. Novel beta-blockers with ultrashort duration of action” (J Med Chem, 1984).

What was measured:
Adrenergic receptor beta [1] = molecular target: T1, Adrenergic receptor beta (Homo sapiens, UniProt P08588+P07550+P13945); assay: In Vitro inhibition of the beta adrenergic receptor in guinea pig atria; format: tissue-based, Cavia porcellus; conditions: target entry is the homologue from another species
[2] = Selectivity determined by expression 10[pA2(atria) - pA2 (trachea)] in guinea pig; format: functional, Cavia porcellus
Adrenergic receptor beta [3] = molecular target: T1, Adrenergic receptor beta; assay: In vitro blocking of beta adrenergic receptor in guinea pig trachea; format: tissue-based, Cavia porcellus; conditions: target entry is the homologue from another species
Canis familiaris [4] = species: Canis familiaris; assay: Time taken for 80% recovery at a dose of 123 microg (3-h infusion period); format: functional, organism-based; conditions: Canis lupus familiaris
[5] = t1/2 in canine liver; format: ADME, Canis lupus familiaris; conditions: dog
[6] = Time in which 1/2 of the initial amount disappeared in human blood.; format: ADME, organism-based
Outline: (§1)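 1 mL of solution containing 50 µg of compound was added to 1 mL of dog or human whole blood, or to 1 mL of 33% (w/v) canine liver homogenate. They were assayed by HPLC on a phenyl column with 60% acetonitrile/40% 0.05 M sodium phosphate (pH 6.6) and UV detection. Half-life was read graphically from concentration versus time.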

[7] = T1/2 in canine blood; format: ADME, […], Canis lupus familiaris; conditions: dog; outline: as §1
[8] = Stability at pH 7.4 and 37 degree Celsius (after 18 h); format: physicochemical; conditions: buffer
Outline: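 Chemical stability was tested in pH 7.4 buffer at 37 °C. The percentage of parent compound remaining after 18 h of incubation was recorded.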

Canis familiaris [9] = species: Canis familiaris; assay: Percent inhibition of isoproterenol induced tachycardia at a dose of 7 microg (3-h infusion period); format: functional, Canis lupus familiaris
Canis familiaris [10] = species: Canis familiaris; assay: Time taken for 80% recovery at a dose of 7 microg (3-h infusion period); format: functional, organism-based; conditions: Canis lupus familiaris
Outline: (§2)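 After the infusion ended, the time to 80% recovery of the blockade was recorded as duration of action. The listed dose is the average amount infused per minute over the 3-h period, in µg/(kg min).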

Canis familiaris [11] = species: Canis familiaris; assay: Time taken for 80% recovery at a dose of 28 microg (3-h infusion period); format: functional, organism-based; conditions: Canis lupus familiaris
Canis familiaris [12] = species: Canis familiaris; assay: Time taken for 80% recovery at a dose of 209 microg (3-h infusion period); format: functional, organism-based; conditions: Canis lupus familiaris
[13] = molecular target: Beta-2 adrenergic receptor (Cavia porcellus) (UniProt Q8K4Z4); assay: In Vitro evaluation for […] selectivity in guinea pig
Outline: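 Selectivity index calculated as 10^[pA2(atria) − pA2(trachea)] from pA2 values measured in isolated guinea pig atria and trachea. A minus sign denotes β2 selectivity.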

Canis familiaris [14] = species: Canis familiaris; assay: Time taken for 80% recovery at a dose of 59 microg (3-h infusion period); format: functional, organism-based; conditions: Canis lupus familiaris; outline: as §2

Chain of Beta-2 adrenergic receptor (Cavia porcellus) (Q8K4Z4 whole entry, looked up): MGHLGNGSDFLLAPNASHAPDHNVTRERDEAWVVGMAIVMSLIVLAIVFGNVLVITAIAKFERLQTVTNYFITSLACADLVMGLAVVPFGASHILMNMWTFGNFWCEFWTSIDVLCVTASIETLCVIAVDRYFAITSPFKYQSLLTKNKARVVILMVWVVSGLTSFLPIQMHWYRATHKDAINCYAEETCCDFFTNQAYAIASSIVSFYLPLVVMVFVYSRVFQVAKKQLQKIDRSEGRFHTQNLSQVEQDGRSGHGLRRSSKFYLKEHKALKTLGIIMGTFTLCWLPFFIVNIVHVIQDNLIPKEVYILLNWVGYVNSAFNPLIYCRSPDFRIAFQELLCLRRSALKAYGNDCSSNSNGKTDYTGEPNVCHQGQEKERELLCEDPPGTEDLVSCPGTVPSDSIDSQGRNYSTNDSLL

Row | SMILES | pA2 (Adrenergic receptor beta [1]) | Selectivity [2] | pA2 (Adrenergic receptor beta [3]) | half-life [5] | half-life [7] | further results
1 | CC(=O)NCC(C)NCC(O)COC(=O)c1ccccc1F (stereo unspecified) | < 6.3 |  |  |  |  | 
2 | COc1ccc(CCNCC(O)COC(=O)c2ccc(N)cc2)cc1OC (stereo unspecified) | 6.5 | 6 | 5.7 |  |  | 
3 | CC(C)NCC(O)COC(=O)c1ccc2c(c1)OCO2 (stereo unspecified) | 6.9 |  |  | 29 min |  | Recovery time (Canis familiaris [4]): 50 min
4 | Cc1ccc(C(=O)OCC(O)CNC(C)C)cc1 (stereo unspecified) | 6.8 | 1 | 6.8 | 10.4 min | 67 min | half-life [6]: 6 min
5 | CC(C)(C)NCC(O)COC(=O)c1cccc(OCc2ccccc2)c1 (stereo unspecified) |  |  |  | > 180 min | > 180 min | 
6 | C=CCOc1cccc(C(=O)OCC(O)CNC(C)C)c1 (stereo unspecified) | 6.8 | 1 | 6.8 |  |  | 
7 | C=CCOc1ccc(C(=O)OCC(O)CNC(C)(C)C)cc1 (stereo unspecified) | 6 |  |  |  |  | 
8 | COc1ccc(CCNCC(O)COC(=O)c2ccc(CO)cc2)cc1OC (stereo unspecified) | < 5.5 |  |  |  |  | 
9 | CC(C)(C)NCC(O)COC(=O)c1cccc2ccccc12 (stereo unspecified) | 6.8 | -4 | 7.4 | > 180 min | > 180 min | 
10 | CC(C)(C)NCC(O)COC(=O)c1cccc(N)c1 (stereo unspecified) | 6.7 | -3.5 | 7.2 |  |  | 
11 | C#CC(C)(C)NCC(O)COC(=O)c1ccccc1F (stereo unspecified) | 6.6 | 1 | 6.7 | 7 min | 12 min | 
12 | COc1ccc(CCNCC(O)COC(=O)c2ccccc2Cl)cc1OC (stereo unspecified) | 7.8 | 2 | 7.5 |  |  | remaining at 18 h [8]: 59%
13 | CCC(C)(C)NCC(O)COC(=O)c1ccccc1F (stereo unspecified) | 6.7 | -5 | 7.7 | 12 min | 6 min | 
14 | CC(C)(C)NCC(O)COC(=O)c1ccc(N)cc1 (stereo unspecified) | 7 | 1 | 7 |  |  | 
15 | CC(C)(C)NCC(O)COC(=O)C1c2ccccc2-c2ccccc21 (stereo unspecified) | < 6 |  |  |  |  | 
16 | CC(C)NCC(O)COC(=O)c1cccc(N)c1 (stereo unspecified) | 6.4 | -2.5 | 6.8 | > 180 min | > 180 min | Inhibition (Canis familiaris [9]): 80%; Recovery time (Canis familiaris [10]): > 60 min

Row | SMILES | pA2 (Adrenergic receptor beta [1]) | Selectivity [2] | pA2 (Adrenergic receptor beta [3]) | half-life [5] | half-life [7] | further results
17 | O=C(Cc1ccccc1)NCCNCC(O)COC(=O)c1ccccc1F (stereo unspecified) | < 6 |  |  |  |  | 
18 | CC(C)NCC(O)COC(=O)c1cccc(F)c1 (stereo unspecified) |  |  |  | 11 min | 52 min | half-life [6]: 8 min
19 | CNCC(O)COC(=O)c1ccc2c(c1)OCO2 (stereo unspecified) | 5.3 |  |  |  |  | 
20 | CC(C)(C)NCC(O)COC(=O)c1ccc(OCc2ccccc2)cc1 (stereo unspecified) | 6.2 |  |  |  |  | 
21 | COc1ccc(CCNCC(O)C(=O)Oc2ccccc2C)cc1OC (stereo unspecified) | 5.9 |  |  |  |  | 
22 | Cc1ccccc1C(=O)OCC(O)CNC(C)(C)C (stereo unspecified) | 7.3 | -4 | 7.9 | > 180 min | > 180 min | remaining at 18 h [8]: 100%; half-life [6]: > 180 min
23 | CC(C)NCC(O)COC(=O)c1cccc([N+](=O)[O-])c1 (stereo unspecified) | 6.8 | -2.5 | 7.2 |  |  | 
24 | CC(C)NCC(O)COC(=O)c1cccc2ccccc12 (stereo unspecified) | 6.6 | -2.5 | 7 |  |  | 
25 | CC(C)(C)NCC(O)COC(=O)c1ccc2c(c1)OCO2 (stereo unspecified) | 6.9 |  |  |  |  | Recovery time (Canis familiaris [11]): > 60 min
26 | CC(C)(C)NCC(O)COC(=O)CCc1ccccc1 (stereo unspecified) | < 6 |  |  |  | < 2.5 min | half-life [6]: 71 min
27 | COc1ccc(C(=O)OCC(O)CNC(C)C)cc1 (stereo unspecified) | 6 | -2 | 6.3 | 37 min | 150 min | half-life [6]: 55 min; Recovery time (Canis familiaris [12]): > 60 min
28 | COCCOC(=O)NCC(C)(C)NCC(O)COC(=O)c1ccccc1F (stereo unspecified) | 7.7 | 1 | 7.7 |  |  | 
29 | COc1ccc(CCNCC(O)C(=O)Oc2ccccc2)cc1OC (stereo unspecified) | 5.9 |  | 5.9 |  |  | Selectivity [13]: 1
30 | CCCOc1cccc(C(=O)OCC(O)CNC(C)C)c1 (stereo unspecified) | 6.6 |  |  |  |  | 
31 | COc1ccc(CCNCC(O)COC(=O)c2ccc(F)cc2)cc1OC (stereo unspecified) | 7 | 2 | 6.7 |  |  | Recovery time (Canis familiaris [14]): > 60 min
